In general, inhibition refers to how much of the control response was suppressed. In general, IC50 refers to the point on the concentration scale where inhibition reaches its midpoint.

The subject of series [1] is Leishmania braziliensis. Put plainly: Antileishmanial activity against Leishmania braziliensis MHOM/BR/75/M2903 promastigotes at 10 ug/ml after 72 hrs relative to control. It is filed as functional. Particulars: MHOM/BR/75/M2903, 72 h. A digest of the protocol:
(§1)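 Promastigotes, 50 000 per well, were exposed to compound in liquid medium (final DMSO <0.1%) at 27 °C for 72 h. Growth was judged by inverted-phase microscopy of a culture drop against extract-free controls. Assays were run in triplicate.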

Series [2] deals with Trypanosoma cruzi. Put plainly: Trypanocidal activity against Trypanosoma cruzi Tulahuen epimastigotes at 10 ug/ml after 48 hrs relative to control. Format: functional. Particulars: Tuluhuen. A digest of the protocol:
(§2)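 T. cruzi epimastigotes in LIT medium with 10% FCS at 28 °C (inoculum 10^6 cells/mL) were exposed to compound (final DMSO <0.5%) for 48 h. Parasites were counted in a hemocytometer and compared with extract-free controls, in triplicate.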

For series [3], the system named is Leishmania chagasi. Put plainly: Antileishmanial activity against Leishmania donovani chagasi PP75 at 10 ug/ml. Format: functional.
In series [4] the test system is Leishmania amazonensis. Put plainly: Antileishmanial activity against Leishmania amazonensis MHOM/GF/84/CAY H-142 promastigotes at 10 ug/ml after 72 hrs relative to control.
The subject of series [5] is Trypanosoma cruzi. Put plainly: Trypanocidal activity against Trypanosoma cruzi Tulahuen epimastigotes at 2.5 ug/ml after 48 hrs relative to control. The note with it: Tuluhuen. Format: functional. The gist of the method:
as §2

Series [6] deals with Leishmania braziliensis. Put plainly: Antileishmanial activity against Leishmania braziliensis MHOM/BR/75/M2903 promastigotes at 2.5 ug/ml after 72 hrs relative to control. It is filed as functional. The note with it: MHOM/BR/75/M2903, 72 h. A digest of the protocol:
as §1

Series [7] has as its system Trypanosoma cruzi. Put plainly: Trypanocidal activity against Trypanosoma cruzi Tulahuen epimastigotes at 20 ug/ml after 48 hrs relative to control. Particulars: Tuluhuen. It is filed as functional. A digest of the protocol:
as §2

For series [8], the system named is Mus musculus. Put plainly: Toxicity in Plasmodium berghei NK65 infected mice (Mus musculus) at 8 mg/kg administered daily for 4 days. Particulars: in vivo, 96 h. The arrangement: dose 8 mg/kg. It is filed as organism-based. The gist of the method: (§3)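 Mice infected with P. berghei NK 65 on day 1 were dosed daily for four consecutive days in the four-day suppressive test. Lethality was recorded on day 4.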

Series [9] relates to Plasmodium berghei. Put plainly: Antiplasmodial activity as reduced parasitaemia in Plasmodium berghei NK65 infected mice (Mus musculus) at 16 mg/kg/day for 4 days. It is filed as functional. Also on record: scale not given: the % may be the effect or the level left. A digest of the protocol:
(§4)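 Four-day suppressive test adapted from Peters: mice were inoculated with P. berghei NK 65 on day 1 and treated daily for four consecutive days. A blood smear was taken on day 5, and parasitemia was compared with infected untreated controls.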

The test system of series [10] is Trypanosoma cruzi. Put plainly: Trypanocidal activity against Trypanosoma cruzi Tulahuen epimastigotes at 5 ug/ml after 48 hrs relative to control. It is filed as functional. Particulars: Tuluhuen. The gist of the method: as §2
The subject of series [11] is KB. Put plainly: Cytotoxicity against human KB cells. Format: cell-based.
The test system of series [12] is Plasmodium falciparum. Put plainly: Antimalarial activity against chloroquine-sensitive Plasmodium falciparum 2087 after 24 hrs. Format: functional, organism-based. The gist of the method: (§5)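 P. falciparum strains 2087 and INDO kept in human erythrocytes. Samples were dissolved with DMSO (≤0.1% in dilutions) in RPMI 1640 and tested in triplicate with O+ red cells at 5% hematocrit and 1% parasitemia. Plates were incubated 24 h at 37 °C by candle-jar, then 48 h more with daily medium change. Parasitemia was counted by day-3 smear; IC50 came from linear regression of % inhibition versus control.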

Series [13] concerns Leishmania braziliensis. Put plainly: Antileishmanial activity against Leishmania braziliensis MHOM/BR/75/M2903 promastigotes at 5 ug/ml after 72 hrs relative to control. It is filed as functional. The note with it: MHOM/BR/75/M2903, 72 h. A digest of the protocol:
as §1

Series [14] relates to Leishmania chagasi. Put plainly: Antileishmanial activity against Leishmania donovani chagasi PP75 at 2.5 ug/ml. Format: functional.
For series [15], the system named is Leishmania amazonensis. Put plainly: Antileishmanial activity against Leishmania amazonensis MHOM/GF/84/CAY H-142 promastigotes at 5 ug/ml after 72 hrs relative to control.
Series [16] in a line: Cytotoxicity against BALB/c mouse peritoneal macrophages assessed as survival at 5 ug/ml. It is filed as cell-based, Macrophage. Particulars: read-out: Activity.
The subject of series [17] is Plasmodium berghei. Put plainly: Antiplasmodial activity as reduced parasitaemia in Plasmodium berghei NK65 infected mice (Mus musculus) at 8 mg/kg/day for 4 days. It is filed as functional. Also on record: scale not given: the % may be the effect or the level left. A digest of the protocol: as §4
Series [18] can be described thus: Cytotoxicity against BALB/c mouse peritoneal macrophages assessed as survival at 20 ug/ml. Format: cell-based, Macrophage. Particulars: read-out: Activity.
A short description of series [19]: Cytotoxicity against BALB/c mouse peritoneal macrophages assessed as survival at 10 ug/ml. Format: cell-based, Macrophage. Particulars: read-out: Activity.
Series [20] has as its system Leishmania chagasi. Put plainly: Antileishmanial activity against Leishmania donovani chagasi PP75 at 5 ug/ml. It is filed as functional.
Series [21] is described as follows: Selectivity index, ratio of IC50 for KB cells to IC50 for chloroquine-resistant Plasmodium falciparum INDO. The note with it: human, read-out: Ratio IC50. It is filed as toxicity, cell-based.
Series [22] has as its system Leishmania chagasi. Put plainly: Antileishmanial activity against Leishmania donovani chagasi PP75 at 20 ug/ml. Format: functional.
The nature of series [23]: Selectivity index, ratio of IC50 for KB cells to IC50 for chloroquine -sensitive Plasmodium falciparum 2087. It is filed as toxicity, cell-based. The note with it: human, read-out: Ratio IC50.
Series [24] has as its system Leishmania braziliensis. Put plainly: Antileishmanial activity against Leishmania braziliensis MHOM/BR/75/M2903 promastigotes at 20 ug/ml after 72 hrs relative to control. It is filed as functional. The note with it: MHOM/BR/75/M2903, 72 h. The gist of the method: as §1
The subject of series [25] is Plasmodium falciparum. Put plainly: Antimalarial activity against chloroquine-resistant Plasmodium falciparum Indo after 24 hrs. It is filed as functional, organism-based. A digest of the protocol:
as §5

Series [26] has as its system Mus musculus. Put plainly: Toxicity in Plasmodium berghei NK65 infected mice (Mus musculus) at 16 mg/kg administered daily for 4 days. It is filed as organism-based. The arrangement: dose 16 mg/kg. Particulars: in vivo, 96 h. A digest of the protocol:
as §3

Series [27] relates to Plasmodium berghei. Put plainly: Antiplasmodial activity as reduced parasitaemia in Plasmodium berghei NK65 infected mice (Mus musculus) at 32 mg/kg/day for 4 days. It is filed as functional. Also on record: scale not given: the % may be the effect or the level left. A digest of the protocol: as §4
Series [28] concerns Leishmania amazonensis. Put plainly: Antileishmanial activity against Leishmania amazonensis MHOM/GF/84/CAY H-142 promastigotes at 2.5 ug/ml after 72 hrs relative to control.
In series [29] the test system is Leishmania amazonensis. Put plainly: Antileishmanial activity against Leishmania amazonensis MHOM/GF/84/CAY H-142 promastigotes at 20 ug/ml after 72 hrs relative to control.

Take `N=C(N)c1ccc(OCCCCCOc2ccc(C(=N)N)cc2)cc1` [PENTAMIDINE]: the inhibition at 10 µg/mL in series [1], in [2], in [3] and in [4] was 100% each time.
As for `C[C@H]1CC[C@H]([C@@H](C)[C@H]2CC[C@H]3[C@@H]4CC=C5C[C@@H](N)CC[C@]5(C)[C@H]4CC[C@]23C)NC1`, the inhibition at 10 µg/mL was 100% in series [1], 50% in series [2], 100% in series [3] and 100% in series [4]. In addition, the inhibition at 2.5 µg/mL in [5], in [6], in series [14] and in series [28] was 0% each time. Besides, the inhibition at 20 µg/mL in series [7], in series [22], in series [24] and in series [29] was 100% throughout. The Activity entry in [8] is reported as “Non-toxic”; in [9], 27%; in [17] it was 16%; in series [26] it was “Non-toxic”; in series [27] it was 69%. In addition, the inhibition at 5 µg/mL in series [10] was 0%; in series [13], 50%; in series [15], 50%; in series [20] it was 50%. In addition, the IC50 was determined as 50000 nM in [11], 25 nM in [12] and 176 nM in [25]. Besides, the viability at 5 ug/ml in series [16] is 0%. Further, in series [18], the viability at 20 ug/ml is 0%. Further, in series [19], the viability at 10 ug/ml came to 0%. In addition, the selectivity ratio was 286 in series [21] and 2000 in series [23].

The values above are taken from ChEMBL document CHEMBL1151311, “A novel antiprotozoal aminosteroid from Saracha punctata” (J Nat Prod, 1998).
